TRPC4 inh = inhibitors of mouse TRPC4 channel; B-score at 10 µM; HEK293 TRPC4beta/mu-opioid, DAMGO-evoked Fluo4 calcium flux; stronger effect = lower value; Q9QUQ5; 300,000 tested, 0.39% active;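 active = B-score over 3 SD under the library average, no early fluorescence shift, positive overall ratio signal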
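test system = HEK293 cells with stable TRPC4beta plus mu-opioid receptor expression | detection = Fluo4 Ca2+ flux fluorescence | read-out = integrated fluorescence ratio relative to baseline, converted to per-well B score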
Kir21 block = blocks the mouse Kir2.1 inward-rectifier potassium channel. HEK293-Kir2.1, FluxOR thallium flux fluorescence; stronger effect = lower value. B-score at 10 µM. 310,000 tested, 0.85% active. AID 1672;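 active = fluorescence ratio B-score at or below minus 3 SD of library scores, with starting-brightness B-score within 2 SD, cut at about -4.2 in these data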;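 note: channel flux triggered by added potassium and thallium sulfate stimulus; B-score of peak minus minimum fluorescence over baseline after thallium stimulus; more negative B-score means stronger Kir2.1 block with less thallium influx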
TRPC4 potent = allosteric potentiators of mouse TRPC4 channel | HEK293 TRPC4beta/mu-opioid, DAMGO EC20, Fluo-4 Ca2+ flux; stronger effect = higher value | B-score at 10 µM | AID 2227 | Q9QUQ5 | 310,000 tested, 0.42% active;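 active = B-score of calcium response area above 5 SD of library B-scores, with initial fluorescence ratio within 5 SD of library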
TRPC6 inhibitor = mouse TRPC6 channel inhibition; B-score at 10 µM; Q61143; 310,000 tested, 1.1% active; HEK293-TRPC6, membrane potential dye, ACh-evoked depolarization; stronger effect = lower value;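 active = B-score under library mean minus 3 SD, initial fluorescence not abnormally high, positive integrated signal ratio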;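 note: B-score derived from integrated fluorescence ratio over the kinetic read; more negative B-score means stronger inhibition of depolarization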
Target sequence (Q61143 whole entry, looked up): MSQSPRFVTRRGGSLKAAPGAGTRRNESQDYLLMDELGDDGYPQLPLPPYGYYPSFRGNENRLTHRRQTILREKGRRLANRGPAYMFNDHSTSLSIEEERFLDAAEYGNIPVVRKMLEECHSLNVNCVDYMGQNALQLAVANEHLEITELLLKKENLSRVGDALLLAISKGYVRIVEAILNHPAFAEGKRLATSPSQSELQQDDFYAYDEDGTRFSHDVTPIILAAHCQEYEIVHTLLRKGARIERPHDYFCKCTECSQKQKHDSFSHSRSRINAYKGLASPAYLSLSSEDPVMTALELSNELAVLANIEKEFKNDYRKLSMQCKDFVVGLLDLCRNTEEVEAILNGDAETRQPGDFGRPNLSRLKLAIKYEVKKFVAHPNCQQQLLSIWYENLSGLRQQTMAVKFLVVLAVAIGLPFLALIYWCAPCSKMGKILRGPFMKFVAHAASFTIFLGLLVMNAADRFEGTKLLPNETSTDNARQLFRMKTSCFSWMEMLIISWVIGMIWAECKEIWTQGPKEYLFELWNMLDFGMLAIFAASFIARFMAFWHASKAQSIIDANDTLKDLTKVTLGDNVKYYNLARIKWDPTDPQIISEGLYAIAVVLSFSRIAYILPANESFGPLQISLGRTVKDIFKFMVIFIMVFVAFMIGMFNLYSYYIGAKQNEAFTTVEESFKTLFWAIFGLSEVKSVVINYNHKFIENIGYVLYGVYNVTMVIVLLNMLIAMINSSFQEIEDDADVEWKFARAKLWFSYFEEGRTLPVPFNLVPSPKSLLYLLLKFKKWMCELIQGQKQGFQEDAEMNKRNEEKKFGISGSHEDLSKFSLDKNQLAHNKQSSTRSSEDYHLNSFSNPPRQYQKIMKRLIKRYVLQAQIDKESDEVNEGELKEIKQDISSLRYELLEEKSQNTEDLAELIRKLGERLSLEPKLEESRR
TRPC4 agonist = opens the mouse TRPC4 cation channel; Q9QUQ5; HEK293 TRPC4beta/mu-opioid, Fluo4 calcium fluorescence; stronger effect = higher value; B-score at 10 µM; 310,000 tested, 0.49% active; AID 2237;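 active = B-score above 5 SD of library B-scores, and initial fluorescence ratio not above library mean plus 5 SD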;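 note: positive B-score marks a calcium rise read as TRPC4 activation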
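Assay system: HEK293 stable line with TRPC4beta plus mu-opioid receptor; schedule: 45 min room-temperature Fluo4 loading, 110 s read; technique: kinetic Fluo4 calcium fluorescence; evaluation: integrated baseline-normalised fluorescence ratio, converted to per-well B score; controls: buffer (low) and maximal DAMGO (high)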
TRPC6 act = mouse TRPC6 channel activation. Q61143. HEK293-TRPC6 membrane potential dye fluorescence; stronger effect = higher value. B-score at 10 µM. 310,000 tested, 0.13% active;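 active = B-score of the integrated fluorescence ratio above library mean plus 3 SD, and starting fluorescence ratio within library mean plus 5 SD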;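 note: higher score means more depolarization so channel activation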
TRPC4 spec 2 = mouse TRPC4 off-target activity of TRPC6 inhibitors, second screen; shares compounds with TRPC6 inhibitor; HEK293 TRPC4/MOR, membrane potential dye fluorescence; channel activated by saturating DAMGO dose; inhibition, % at 10 µM; 920 tested, 42% active;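 active = compounds whose fluorescence signal differed from control wells by over 3 SD, either direction, in both duplicate plates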
TRPC4 spec = selectivity of TRPC6 inhibitors: effect on mouse TRPC4; shares compounds with TRPC6 inhibitor; HEK293 TRPC4/mu-opioid, membrane potential fluorescence; activity change, negative = inhibition, % at 10 µM; 920 tested, 61% active;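 active = rise or fall in signal beyond 3 SD of buffer-only wells in both replicate plates, either sign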;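 note: integrated kinetic ratio of fluorescence range over baseline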
HEK293 MPD ctr 2-1 = second counter-screen for TRPC6 inhibitors: parental HEK293 cells; AID 2779; signal change vs control, % at 10 µM; shares compounds with TRPC6 inhibitor; 920 tested, 31% active; parental HEK293 membrane potential dye fluorescence; maximal acetylcholine challenge after compound addition;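 active = membrane potential signal moving either way by over 3 SD of the maximum-effect control, in both duplicate plates, meaning non-specific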
HEK293 MPD ctr-1 = parental HEK293 nonspecific activity of TRPC6 inhibitors | shares compounds with TRPC6 inhibitor | parental HEK293 membrane potential dye fluorescence | membrane potential signal change, % at 10 µM | 920 tested, 60% active | AID 2780;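 active = membrane potential signal shifting up or down by more than 3 SD of buffer-only wells, on both duplicate plates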
HEK293 MPD ctr-2 = parental HEK293 nonspecific activity of TRPC6 modulators; membrane potential signal change, % at 10 µM; shares compounds with TRPC6 inhibitor; AID 488924; 2,400 tested, 51% active; membrane potential dye fluorescence;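 active = membrane potential signal moves up or down beyond 5 SD from buffer-only wells, on both duplicate plates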
HEK293 MPD ctr 2-2 = second counter-screen for TRPC6 modulators: effect in parental HEK293 cells; shares compounds with TRPC6 inhibitor; membrane potential dye fluorescence; after compound, maximal acetylcholine stimulation; inhibition, % at 10 µM; 2,400 tested, 14% active;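 active = membrane potential signal drops by more than 5 SD from the mean control signal, in both duplicate plates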
TRPC4 ctr mod = tests whether TRPC6 modulators also affect mouse TRPC4 | HEK293 TRPC4/mu-opioid, membrane potential fluorescence | 2,400 tested, 69% active | percent change from control (negative = decrease, positive = increase), % at 10 µM | shares compounds with TRPC6 inhibitor;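 active = membrane potential signal moved up or down beyond 5 SD of buffer control wells, in both duplicate plates, actives on both sides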
TRPC4 ctr inh 2 = second selectivity test of TRPC6 modulators against mouse TRPC4; shares compounds with TRPC6 inhibitor; HEK293 TRPC4/mu-opioid, membrane potential dye fluorescence; stimulated with maximal-effect DAMGO; inhibition, % at 10 µM; 2,400 tested, 55% active; AID 488928;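 active = drop in membrane potential signal beyond 5 SD of the control wells in both duplicate plates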;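 note: TRPC4 counter screen for TRPC6 hits run under conditions tuned for TRPC6 not TRPC4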
TRPC6 inh conf = mouse TRPC6 inhibitor confirmation; inhibition, % at 10 µM; 3,300 tested, 43% active; shares compounds with TRPC6 inhibitor; AID 488960; HEK293-TRPC6, membrane potential dye, ACh-evoked depolarization;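 active = fluorescence ratio falls more than 5 SD below the full-stimulation control mean, in both duplicate runs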;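 note: integrated fluorescence ratio of peak minus minimum over baseline after agonist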
TRPC6 act conf = mouse TRPC6 activator confirmation; AID 488961; activation, % at 10 µM; 2,800 tested, 11% active; HEK293-TRPC6 membrane potential dye fluorescence, FDSS; shares compounds with TRPC6 inhibitor;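 active = ratio signal rise beyond 5 SD above unstimulated control wells' mean, seen in both duplicate runs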
Hits are given with their value; n = inactive; x = no result given. Shown are actives, neighbours in structure and some others; about 2.9% of the full set was active somewhere.

SMILES	TRPC4 inh	Kir21 block	TRPC4 potent	TRPC6 inhibitor	TRPC4 agonist	TRPC6 act	HEK293 MPD ctr-2	HEK293 MPD ctr 2-2	TRPC4 ctr mod	TRPC4 ctr inh 2	TRPC6 inh conf	TRPC6 act conf	others
Cn1ccsc1=NC(=O)c1ccccc1OC(F)F	n	n	n	n	n	n	x	x	x	x	x	x
C/C=C(\C)C(=O)N1CC2(CC(c3cccc(NC(=O)COc4ccc(Cl)cc4)c3)=NO2)C[C@@H]1C(N)=O (some centres undefined)	n	n	n	n	n	n	x	x	x	x	x	x
O=C(c1cc2ccccc2s1)N1CCOCC1	n	n	n	n	n	n	x	x	x	x	x	x
COc1cc(OC)c(C2CC(=O)N3CN(C)CSC3=C2C#N)cc1OC (centres undefined)	n	n	n	n	n	n	x	x	x	x	x	x
O=C(c1cc2ccccc2o1)N1CCCCCC1	n	n	n	n	n	n	x	x	x	x	x	x
CCc1nn2c(=O)cc(COc3ccc(/C=C4\C(=N)N5N=C(C)SC5=NC4=O)cc3)nc2s1	n	n	n	n	n	13.2	228.0%	n	40.5%	n	n	88.0%
CCN1CCN(c2cc(C)c3cc(NC(=O)c4cncc(Br)c4)ccc3n2)CC1	n	n	n	-11	n	n	x	x	x	x	n	n	TRPC4 spec 2=n;TRPC4 spec=-17%;HEK293 MPD ctr 2-1=n;HEK293 MPD ctr-1=-164%
c1ccc(OCCOCCN2CCc3ccccc3C2)cc1	n	n	n	n	n	n	x	x	x	x	x	x
Cc1cccn2c(=O)c(C(=O)NCCCN3CC(C)CC(C)C3)c(O)nc12 (centres undefined)	n	n	n	-5.12	73	n	-140.0%	n	n	n	n	n
O=C1c2ccccc2C(O)N1Cc1ccco1 (centres undefined)	n	n	n	n	n	n	x	x	x	x	x	x
CC12CNCC(C)(CN(C(c3ccccc3)c3ccccc3)C1)C2	n	n	n	-5.6	n	n	182%	n	76%	90%	n	x
c1ccc(-n2cc(CN3CCCC(CN4CCCC4)C3)c(-c3ccc4c(c3)OCO4)n2)cc1 (centres undefined)	n	n	n	-5.8	n	n	n	n	n	73%	n	n
O=C(CN1CCC(n2nnc3cc(C(F)(F)F)ccc32)CC1)N1CCc2ccccc21	n	n	n	n	n	n	x	x	x	x	x	x
CCOC(=O)c1[nH]cnc1C(=O)Nc1cccc(OC)c1	n	n	n	n	n	n	x	x	x	x	x	x
Cc1ccc(OCCCCN2CCc3ccccc3C2)c(C)c1	n	n	n	n	n	n	x	x	x	x	x	x
O=C(CCc1nnc(COc2ccccc2)o1)NCc1ccccc1	n	n	n	n	n	n	x	x	x	x	x	x
CC(=O)C(Cc1cccc(F)c1)(Cc1cccc(F)c1)C(C)=O	n	n	n	-6	n	n	114%	n	34%	n	n	x
C/C(=N/NC(=S)Nc1cccc(C)c1)c1cccc([N+](=O)[O-])c1	n	n	n	-5.3	n	n	n	n	n	30%	n	n
COc1ccc(NS(=O)(=O)c2ccc3oc(=S)[nH]c3c2)cc1	n	n	n	n	n	n	x	x	x	x	x	x
Cn1c(=O)c(C(=O)Nc2ccccn2)c(O)c2ccccc21	n	n	n	-8.66	n	n	x	x	x	x	n	n	TRPC4 spec 2=n;TRPC4 spec=-21.3%;HEK293 MPD ctr 2-1=n;HEK293 MPD ctr-1=-327.0%
CCCCNC(=O)C1c2ccccc2Oc2ccccc21	n	n	n	n	n	n	x	x	x	x	x	x
Cc1ccccc1NC(=O)CN1CCC(C(=O)c2ccc3c(c2)OCCO3)CC1	n	n	n	-5.55	n	n	n	n	n	n	n	n
Clc1ccccc1OCCCCN1CCCC1	x	n	n	n	n	n	x	x	x	x	x	x
CCOC(=O)c1c(C)n(C)c2ccc(O)c(CN(C)C)c12	n	n	n	-8.65	n	n	-242.0%	n	-41.0%	59.0%	61.5%	n
CCN(CC)CCOC(=O)C1(c2ccccc2)CCCC1	n	n	n	-9.16	n	n	x	x	x	x	74.3%	x	TRPC4 spec 2=n;TRPC4 spec=16.5%;HEK293 MPD ctr 2-1=-2.5%;HEK293 MPD ctr-1=15.2%
SMILES	TRPC4 inh	Kir21 block	TRPC4 potent	TRPC6 inhibitor	TRPC4 agonist	TRPC6 act	HEK293 MPD ctr-2	HEK293 MPD ctr 2-2	TRPC4 ctr mod	TRPC4 ctr inh 2	TRPC6 inh conf	TRPC6 act conf	others
COc1cccc(C(C)N(C)Cc2nc(-c3ccoc3)oc2C)c1 (centres undefined)	n	n	n	n	n	n	x	x	x	x	x	x
CCOc1ccc(NC(=S)N(CCCN2CCCC2)Cc2cccn2Cc2ccc(Cl)cc2)cc1	n	n	n	-5.16	n	n	n	n	n	53.0%	n	n
O=c1[nH]c(=O)n(C2CCCCCC2)c(O)c1C=NCc1ccc(F)cc1	n	n	n	n	n	n	x	x	x	x	x	x
O=C(NCCc1ccccc1)c1ccc2[nH]c(=O)c(=O)[nH]c2c1	n	n	n	n	n	n	x	x	x	x	x	x
CCCC(C(=O)Nc1ccc(S(=O)(=O)Nc2ncccn2)cc1)c1ccccc1 (centres undefined)	n	n	n	n	n	n	x	x	x	x	x	x
Cc1ccc(S(=O)(=O)NNC(=O)C2CCN(Cc3ccccc3)CC2)cc1	n	n	n	-14.6	n	n	x	x	x	x	83.5%	n	TRPC4 spec 2=n;TRPC4 spec=n;HEK293 MPD ctr 2-1=-14.5%;HEK293 MPD ctr-1=0.1%
Nc1cccc(C(=O)OCC(=O)Nc2cccc3c2C(=O)c2ccccc2C3=O)c1	n	n	n	n	n	n	x	x	x	x	x	x
CCCCn1c2ccc(F)cc2c2nnc(SCCN3CCCCC3)nc21	n	n	n	-5.6	n	n	-74%	n	-19%	38%	n	n
